Reference: ChEMBL document CHEMBL1933007, “Novel brain penetrant benzofuropiperidine 5-HT₆ receptor antagonists” (Bioorg Med Chem Lett, 2012)
Active and inactive are the calls of the source. No cut-off for these calls is given here.

Biological target: 5-hydroxytryptamine receptor 2A (Homo sapiens) (UniProt P28223)
Conditions: 10 uM

Sequence of 5-hydroxytryptamine receptor 2A (Homo sapiens) (P28223 whole entry): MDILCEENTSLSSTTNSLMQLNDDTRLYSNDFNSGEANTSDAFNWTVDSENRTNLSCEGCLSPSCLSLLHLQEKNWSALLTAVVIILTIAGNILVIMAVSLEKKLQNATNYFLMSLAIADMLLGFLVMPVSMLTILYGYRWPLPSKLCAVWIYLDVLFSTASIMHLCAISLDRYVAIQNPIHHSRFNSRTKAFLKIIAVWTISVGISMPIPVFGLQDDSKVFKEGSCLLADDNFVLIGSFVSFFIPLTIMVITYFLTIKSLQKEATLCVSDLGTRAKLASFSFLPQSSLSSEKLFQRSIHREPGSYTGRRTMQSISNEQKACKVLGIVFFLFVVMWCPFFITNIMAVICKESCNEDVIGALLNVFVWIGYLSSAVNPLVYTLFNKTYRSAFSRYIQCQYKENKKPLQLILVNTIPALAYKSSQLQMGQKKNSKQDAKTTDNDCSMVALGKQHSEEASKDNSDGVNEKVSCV

Row | SMILES | inhibition
1 | O=S(=O)(c1cccc(F)c1)c1ccc2c3c(oc2c1)C1(CCCOC1)NCC3 (stereo in doubt; 2) [listing 1 of 2 here] | > 50%

Biological target: T1, Cytochrome P450 1A2 (Homo sapiens, UniProt P05177)
T1 sequence (P05177 whole entry): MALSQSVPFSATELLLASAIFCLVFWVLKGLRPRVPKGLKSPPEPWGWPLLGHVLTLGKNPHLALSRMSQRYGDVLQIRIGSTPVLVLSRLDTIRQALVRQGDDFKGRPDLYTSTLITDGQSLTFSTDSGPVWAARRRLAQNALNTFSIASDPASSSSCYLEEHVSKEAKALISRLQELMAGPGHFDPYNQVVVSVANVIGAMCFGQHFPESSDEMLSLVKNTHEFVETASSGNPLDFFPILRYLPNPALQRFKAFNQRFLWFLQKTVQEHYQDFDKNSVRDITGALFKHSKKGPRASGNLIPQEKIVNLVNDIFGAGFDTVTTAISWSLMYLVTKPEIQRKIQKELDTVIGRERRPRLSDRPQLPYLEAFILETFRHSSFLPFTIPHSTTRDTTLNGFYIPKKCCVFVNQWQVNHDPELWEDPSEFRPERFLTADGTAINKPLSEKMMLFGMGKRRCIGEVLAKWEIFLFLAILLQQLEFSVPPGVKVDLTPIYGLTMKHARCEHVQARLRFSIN
Assay: Inhibition of CYP1A2
Assay type: ADME
Conditions: not given

Row | SMILES | IC50
2 | O=S(=O)(c1cccc(F)c1)c1ccc2c3c(oc2c1)C1(CCCOC1)NCC3 (stereo in doubt; 2) [listing 2 of 2 here] | > 30 µM

Biological target: T2, 5-hydroxytryptamine receptor 2B (Homo sapiens, UniProt P41595)
T2 sequence (P41595 whole entry): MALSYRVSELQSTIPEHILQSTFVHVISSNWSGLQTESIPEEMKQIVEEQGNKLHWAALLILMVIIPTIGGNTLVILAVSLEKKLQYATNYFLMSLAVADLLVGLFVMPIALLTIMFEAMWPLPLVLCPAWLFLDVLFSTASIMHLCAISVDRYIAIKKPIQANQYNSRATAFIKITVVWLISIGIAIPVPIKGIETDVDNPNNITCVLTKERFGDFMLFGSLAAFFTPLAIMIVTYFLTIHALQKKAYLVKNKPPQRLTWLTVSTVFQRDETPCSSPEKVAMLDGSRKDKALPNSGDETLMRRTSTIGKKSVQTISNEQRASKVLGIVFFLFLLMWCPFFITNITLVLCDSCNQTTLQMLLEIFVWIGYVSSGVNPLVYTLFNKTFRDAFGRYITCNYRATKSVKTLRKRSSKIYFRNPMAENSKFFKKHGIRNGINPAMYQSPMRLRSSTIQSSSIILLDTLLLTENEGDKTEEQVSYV
Assay: Antagonist activity at 5HT2B receptor
Assay type: functional
Conditions: not given

Row | SMILES | IC50
3 | O=S(=O)(c1cccc(F)c1)c1ccc2c3c(oc2c1)C1(CCCOC1)NCC3 (stereo in doubt; 2) [listing 2 of 2 here] | 1.5 µM

Tested on: not listed separately
Assay: Oral bioavailability in rat at 5 mg/kg
Assay type: ADME, organism-based
Conditions: in vivo

Row | SMILES | bioavailability
4 | O=S(=O)(c1cccc(F)c1)c1ccc2c3c(oc2c1)C1(CCCOC1)NCC3 (stereo in doubt; 2) [listing 2 of 2 here] | 36%

Biological target: Cytochrome P450 2D6 (Homo sapiens, UniProt P10635)
Sequence (P10635 whole entry): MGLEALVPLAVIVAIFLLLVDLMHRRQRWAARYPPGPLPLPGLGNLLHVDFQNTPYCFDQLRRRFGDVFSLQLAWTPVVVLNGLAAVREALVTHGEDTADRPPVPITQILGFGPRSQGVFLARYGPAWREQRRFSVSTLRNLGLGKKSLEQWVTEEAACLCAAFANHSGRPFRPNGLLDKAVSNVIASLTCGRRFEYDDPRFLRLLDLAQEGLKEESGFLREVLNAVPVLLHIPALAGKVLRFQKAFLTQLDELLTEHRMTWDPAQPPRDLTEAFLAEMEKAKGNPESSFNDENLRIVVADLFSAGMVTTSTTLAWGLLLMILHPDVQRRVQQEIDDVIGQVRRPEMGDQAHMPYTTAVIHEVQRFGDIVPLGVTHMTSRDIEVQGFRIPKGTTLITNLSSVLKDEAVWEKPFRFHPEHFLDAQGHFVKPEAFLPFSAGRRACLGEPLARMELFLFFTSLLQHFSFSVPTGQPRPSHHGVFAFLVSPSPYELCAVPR
Assay: Inhibition of CYP2D6
Assay type: ADME
Conditions: not given

Row | SMILES | IC50
5 | O=S(=O)(c1cccc(F)c1)c1ccc2c3c(oc2c1)C1(CCCOC1)NCC3 (stereo in doubt; 2) [listing 2 of 2 here] | > 30 µM

Biological target: Cytochrome P450 2C9 (Homo sapiens, UniProt P11712)
Sequence (P11712 whole entry): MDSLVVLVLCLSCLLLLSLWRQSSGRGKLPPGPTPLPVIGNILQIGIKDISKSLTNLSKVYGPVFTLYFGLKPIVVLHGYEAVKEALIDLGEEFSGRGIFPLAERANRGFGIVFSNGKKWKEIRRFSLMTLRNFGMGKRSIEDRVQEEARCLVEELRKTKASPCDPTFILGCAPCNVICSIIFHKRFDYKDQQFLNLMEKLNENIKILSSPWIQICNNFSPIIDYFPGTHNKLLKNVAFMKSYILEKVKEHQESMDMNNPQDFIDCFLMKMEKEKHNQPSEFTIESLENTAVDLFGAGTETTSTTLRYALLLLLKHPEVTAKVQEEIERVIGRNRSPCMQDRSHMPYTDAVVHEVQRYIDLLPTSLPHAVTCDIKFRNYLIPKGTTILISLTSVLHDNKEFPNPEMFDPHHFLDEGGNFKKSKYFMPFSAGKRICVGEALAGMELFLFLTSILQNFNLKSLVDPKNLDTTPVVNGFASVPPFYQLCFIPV
Assay: Inhibition of CYP2C9
Assay type: ADME
Conditions: not given

Row | SMILES | IC50
6 | O=S(=O)(c1cccc(F)c1)c1ccc2c3c(oc2c1)C1(CCCOC1)NCC3 (stereo in doubt; 2) [listing 2 of 2 here] | 1.9 µM

Tested on: Brain
Assay: Drug uptake in rat brain at 5 mg/kg, ip after 1 hr
Assay type: ADME, organism-based
Parameters: dose 5 mg/kg, route intraperitoneal
Conditions: in vivo
Method in brief: (§1)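 Rats dosed intraperitoneally at 5 mg/kg. Brain concentration measured at 1 h and expressed as a brain-to-plasma ratio.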

Row | SMILES | Drug uptake
7 | O=S(=O)(c1cccc(F)c1)c1ccc2c3c(oc2c1)C1(CCCOC1)NCC3 (stereo in doubt; 2) [listing 2 of 2 here] | 1660 nmol/g

Biological target: T2, 5-hydroxytryptamine receptor 2B
Conditions: 10 uM

Row | SMILES | inhibition
8 | O=S(=O)(c1cccc(F)c1)c1ccc2c3c(oc2c1)C1(CCCOC1)NCC3 (stereo in doubt; 2) [listing 1 of 2 here] | > 50%

Biological target: T3, Alpha-2A adrenergic receptor (Homo sapiens) (UniProt P08913)
T3 sequence (whole entry): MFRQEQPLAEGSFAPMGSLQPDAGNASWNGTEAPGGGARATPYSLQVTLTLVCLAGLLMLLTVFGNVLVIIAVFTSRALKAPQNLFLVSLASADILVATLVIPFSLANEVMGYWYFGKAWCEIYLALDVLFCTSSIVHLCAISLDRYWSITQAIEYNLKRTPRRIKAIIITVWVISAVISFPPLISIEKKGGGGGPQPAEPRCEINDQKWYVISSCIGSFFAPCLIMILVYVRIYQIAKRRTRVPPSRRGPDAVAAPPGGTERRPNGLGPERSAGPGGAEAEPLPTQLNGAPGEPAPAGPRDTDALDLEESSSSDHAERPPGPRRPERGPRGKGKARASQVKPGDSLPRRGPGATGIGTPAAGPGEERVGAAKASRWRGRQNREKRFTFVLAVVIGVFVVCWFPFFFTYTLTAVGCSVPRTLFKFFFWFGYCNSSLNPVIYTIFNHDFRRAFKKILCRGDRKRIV
Conditions: 10 uM

Row | SMILES | inhibition
9 | O=S(=O)(c1cccc(F)c1)c1ccc2c3c(oc2c1)C1(CCCOC1)NCC3 (stereo in doubt; 2) [listing 1 of 2 here] | > 50%

Tested on: not listed separately
Assay: Half life in dog liver microsomes
Assay type: ADME, Canis lupus familiaris, Microsome
Conditions: not given

Row | SMILES | half-life
10 | O=S(=O)(c1cccc(F)c1)c1ccc2c3c(oc2c1)C1(CCCOC1)NCC3 (stereo in doubt; 2) [listing 2 of 2 here] | > 40 min

Biological target: 5-hydroxytryptamine receptor 6 (Rattus norvegicus, UniProt P31388)
Sequence (P31388 whole entry): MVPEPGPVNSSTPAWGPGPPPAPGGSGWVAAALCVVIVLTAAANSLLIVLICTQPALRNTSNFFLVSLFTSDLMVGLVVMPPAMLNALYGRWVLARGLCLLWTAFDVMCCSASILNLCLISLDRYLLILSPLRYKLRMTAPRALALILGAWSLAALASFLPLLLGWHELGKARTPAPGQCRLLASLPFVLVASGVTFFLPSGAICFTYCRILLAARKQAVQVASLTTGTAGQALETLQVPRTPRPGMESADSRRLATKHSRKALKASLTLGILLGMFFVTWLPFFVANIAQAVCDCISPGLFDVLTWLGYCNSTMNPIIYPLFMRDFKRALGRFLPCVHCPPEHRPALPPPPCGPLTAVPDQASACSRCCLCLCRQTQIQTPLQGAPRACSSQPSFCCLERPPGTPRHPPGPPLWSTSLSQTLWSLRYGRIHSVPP
Assay: Displacement of [3H]LSD from full length rat 5HT6 receptor
Conditions: not given
Method in brief: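 Radioligand binding with [³H]LSD on membranes from cells expressing full-length rat 5-HT6R.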

Row | SMILES | Ki
11 | O=S(=O)(c1cccc(F)c1)c1ccc2c3c(oc2c1)C1(CCCOC1)NCC3 (stereo in doubt; 2) [listing 2 of 2 here] | 0.0169 µM

Biological target: Cytochrome P450 2C19 (Homo sapiens, UniProt P33261)
Sequence (P33261 whole entry): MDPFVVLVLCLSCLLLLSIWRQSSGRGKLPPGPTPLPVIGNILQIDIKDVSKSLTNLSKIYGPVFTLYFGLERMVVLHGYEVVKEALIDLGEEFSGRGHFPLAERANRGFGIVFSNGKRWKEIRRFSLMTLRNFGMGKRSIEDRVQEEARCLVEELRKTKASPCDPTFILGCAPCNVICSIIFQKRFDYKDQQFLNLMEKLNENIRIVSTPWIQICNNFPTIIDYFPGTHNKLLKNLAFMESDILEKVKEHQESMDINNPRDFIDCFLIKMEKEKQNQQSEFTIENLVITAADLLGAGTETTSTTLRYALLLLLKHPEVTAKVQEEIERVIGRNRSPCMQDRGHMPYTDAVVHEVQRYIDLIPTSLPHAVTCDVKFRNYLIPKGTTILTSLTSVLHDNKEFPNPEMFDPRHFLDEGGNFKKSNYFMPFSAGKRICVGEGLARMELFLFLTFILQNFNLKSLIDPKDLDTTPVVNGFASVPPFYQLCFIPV
Assay: Inhibition of CYP2C19
Assay type: ADME
Conditions: not given

Row | SMILES | IC50
12 | O=S(=O)(c1cccc(F)c1)c1ccc2c3c(oc2c1)C1(CCCOC1)NCC3 (stereo in doubt; 2) [listing 2 of 2 here] | > 30 µM

Biological target: Cytochrome P450 3A4 (Homo sapiens, UniProt P08684)
Sequence (P08684 whole entry): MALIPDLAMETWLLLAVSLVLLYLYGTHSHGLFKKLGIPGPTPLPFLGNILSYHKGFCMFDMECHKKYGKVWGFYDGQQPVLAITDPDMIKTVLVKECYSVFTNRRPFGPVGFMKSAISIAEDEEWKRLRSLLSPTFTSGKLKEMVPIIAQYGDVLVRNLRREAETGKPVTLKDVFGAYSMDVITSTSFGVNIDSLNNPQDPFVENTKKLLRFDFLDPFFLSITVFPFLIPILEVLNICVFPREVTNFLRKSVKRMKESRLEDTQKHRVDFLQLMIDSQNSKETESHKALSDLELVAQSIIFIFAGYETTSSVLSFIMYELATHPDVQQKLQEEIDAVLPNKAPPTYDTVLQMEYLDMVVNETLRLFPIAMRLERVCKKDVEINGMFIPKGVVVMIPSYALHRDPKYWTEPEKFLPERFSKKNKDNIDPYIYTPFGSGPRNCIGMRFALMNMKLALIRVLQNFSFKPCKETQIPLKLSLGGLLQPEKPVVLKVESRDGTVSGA
Assay: Inhibition of CYP3A4
Assay type: ADME
Conditions: not given

Row | SMILES | IC50
13 | O=S(=O)(c1cccc(F)c1)c1ccc2c3c(oc2c1)C1(CCCOC1)NCC3 (stereo in doubt; 2) [listing 2 of 2 here] | > 30 µM

Biological target: L-type calcium channel (Rattus norvegicus, UniProt P22002+P27732+Q02485)
Assay: Inhibition of rat L-type calcium channel at 10 uM
Conditions: not given

Row | SMILES | inhibition at 10 µM
14 | O=S(=O)(c1cccc(F)c1)c1ccc2c3c(oc2c1)C1(CCCOC1)NCC3 (stereo in doubt; 2) [listing 2 of 2 here] | > 50%

Tested on: Rattus norvegicus
Assay: Increase of short-term memory in rat social recognition model at 0.1 to 3 mg/kg, ip
Assay type: functional, organism-based
Conditions: not given

Row | SMILES | Activity
15 | O=S(=O)(c1cccc(F)c1)c1ccc2c3c(oc2c1)C1(CCCOC1)NCC3 (stereo in doubt; 2) [listing 1 of 2 here] | Active

Biological target: D(3) dopamine receptor (Homo sapiens) (UniProt P35462)
Sequence (P35462 whole entry): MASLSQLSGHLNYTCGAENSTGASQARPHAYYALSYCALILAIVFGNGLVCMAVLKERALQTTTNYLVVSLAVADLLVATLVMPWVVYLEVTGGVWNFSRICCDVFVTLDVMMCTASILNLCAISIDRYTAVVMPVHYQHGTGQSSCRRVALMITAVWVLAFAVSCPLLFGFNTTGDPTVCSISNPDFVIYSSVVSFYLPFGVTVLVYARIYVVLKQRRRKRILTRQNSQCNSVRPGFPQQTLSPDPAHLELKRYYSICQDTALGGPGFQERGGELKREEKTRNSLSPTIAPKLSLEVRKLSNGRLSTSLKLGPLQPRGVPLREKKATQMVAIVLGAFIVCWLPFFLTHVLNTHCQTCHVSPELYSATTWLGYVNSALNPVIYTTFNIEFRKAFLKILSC
Conditions: 10 uM

Row | SMILES | inhibition
16 | O=S(=O)(c1cccc(F)c1)c1ccc2c3c(oc2c1)C1(CCCOC1)NCC3 (stereo in doubt; 2) [listing 1 of 2 here] | > 50%

Tested on: not listed separately
Assay: Half life in rat at 1 mg/kg, iv
Assay type: ADME, organism-based
Parameters: dose 1 mg/kg, route intravenous
Conditions: in vivo

Row | SMILES | half-life
17 | O=S(=O)(c1cccc(F)c1)c1ccc2c3c(oc2c1)C1(CCCOC1)NCC3 (stereo in doubt; 2) [listing 2 of 2 here] | 84 min

Tested on: not listed separately
Assay: Ratio of drug level in brain to plasma in rat at 5 mg/kg, ip
Assay type: ADME, organism-based
Parameters: dose 5 mg/kg, route intraperitoneal
Conditions: read-out: BPR
Method in brief: as §1

Row | SMILES | Kp
18 | O=S(=O)(c1cccc(F)c1)c1ccc2c3c(oc2c1)C1(CCCOC1)NCC3 (stereo in doubt; 2) [listing 2 of 2 here] | 2

Tested on: not listed separately
Assay: Half life in human liver microsomes
Assay type: ADME, Microsome
Conditions: not given

Row | SMILES | half-life
19 | O=S(=O)(c1cccc(F)c1)c1ccc2c3c(oc2c1)C1(CCCOC1)NCC3 (stereo in doubt; 2) [listing 2 of 2 here] | 30 min

Biological target: T4, Alpha-2B adrenergic receptor (Homo sapiens) (UniProt P18089)
T4 sequence (whole entry): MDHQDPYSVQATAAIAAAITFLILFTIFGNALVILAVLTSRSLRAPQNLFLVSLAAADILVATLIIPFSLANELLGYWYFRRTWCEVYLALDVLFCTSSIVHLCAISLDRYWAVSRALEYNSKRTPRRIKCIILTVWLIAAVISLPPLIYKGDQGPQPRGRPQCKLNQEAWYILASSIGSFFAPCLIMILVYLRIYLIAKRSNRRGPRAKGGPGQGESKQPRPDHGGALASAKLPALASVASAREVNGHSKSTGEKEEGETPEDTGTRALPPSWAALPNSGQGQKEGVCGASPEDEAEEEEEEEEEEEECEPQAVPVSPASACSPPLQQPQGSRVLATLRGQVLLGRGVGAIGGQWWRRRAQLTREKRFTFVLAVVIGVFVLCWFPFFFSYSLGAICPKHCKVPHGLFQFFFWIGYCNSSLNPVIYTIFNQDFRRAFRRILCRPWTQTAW
Conditions: 10 uM

Row | SMILES | inhibition
20 | O=S(=O)(c1cccc(F)c1)c1ccc2c3c(oc2c1)C1(CCCOC1)NCC3 (stereo in doubt; 2) [listing 1 of 2 here] | > 50%

Tested on: not listed separately
Assay: Plasma clearance in rat at 1 mg/kg, iv
Assay type: ADME, organism-based
Parameters: dose 1 mg/kg, route intravenous
Conditions: not given

Row | SMILES | clearance
21 | O=S(=O)(c1cccc(F)c1)c1ccc2c3c(oc2c1)C1(CCCOC1)NCC3 (stereo in doubt; 2) [listing 2 of 2 here] | 32 mL/min/kg

Tested on: not listed separately
Assay: Volume of distribution in rat at 1 mg/kg, iv
Assay type: ADME, organism-based
Parameters: dose 1 mg/kg, route intravenous
Conditions: in vivo

Row | SMILES | Vd
22 | O=S(=O)(c1cccc(F)c1)c1ccc2c3c(oc2c1)C1(CCCOC1)NCC3 (stereo in doubt; 2) [listing 2 of 2 here] | 4 L/kg

Tested on: not listed separately
Assay: Cmax in rat at 5 mg/kg, po
Assay type: ADME, organism-based
Parameters: dose 5 mg/kg, route oral
Conditions: in vivo

Row | SMILES | Cmax
23 | O=S(=O)(c1cccc(F)c1)c1ccc2c3c(oc2c1)C1(CCCOC1)NCC3 (stereo in doubt; 2) [listing 2 of 2 here] | 210 ng/mL

Biological target: Voltage-gated inwardly rectifying potassium channel KCNH2 (Homo sapiens, UniProt Q12809)
Assay: Inhibition of human ERG by patch express assay
Conditions: not given

Row | SMILES | IC50
24 | O=S(=O)(c1cccc(F)c1)c1ccc2c3c(oc2c1)C1(CCCOC1)NCC3 (stereo in doubt; 2) [listing 2 of 2 here] | 12 µM

Biological target: D(2) dopamine receptor (Homo sapiens) (UniProt P14416)
Sequence (P14416 whole entry): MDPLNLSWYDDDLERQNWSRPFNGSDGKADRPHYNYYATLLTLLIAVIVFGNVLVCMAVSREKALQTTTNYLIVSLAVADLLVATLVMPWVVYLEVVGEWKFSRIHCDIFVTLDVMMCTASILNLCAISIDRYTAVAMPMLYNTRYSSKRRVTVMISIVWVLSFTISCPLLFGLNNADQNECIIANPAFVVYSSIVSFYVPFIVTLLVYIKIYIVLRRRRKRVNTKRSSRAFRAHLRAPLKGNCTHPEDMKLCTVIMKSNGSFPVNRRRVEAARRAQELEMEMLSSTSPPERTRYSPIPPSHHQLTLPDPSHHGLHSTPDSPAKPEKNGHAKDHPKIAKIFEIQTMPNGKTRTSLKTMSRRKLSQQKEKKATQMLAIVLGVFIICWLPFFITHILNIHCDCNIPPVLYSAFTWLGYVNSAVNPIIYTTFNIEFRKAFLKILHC
Conditions: 1 uM

Row | SMILES | inhibition
25 | O=S(=O)(c1cccc(F)c1)c1ccc2c3c(oc2c1)C1(CCCOC1)NCC3 (stereo in doubt; 2) [listing 1 of 2 here] | > 50%

Tested on: not listed separately
Assay: Half life in rat liver microsomes
Assay type: ADME, Microsome
Conditions: not given

Row | SMILES | half-life
26 | O=S(=O)(c1cccc(F)c1)c1ccc2c3c(oc2c1)C1(CCCOC1)NCC3 (stereo in doubt; 2) [listing 2 of 2 here] | 25 min

Tested on: Rattus norvegicus
Assay: AUC in rat at 5 mg/kg, po after 6 hrs
Assay type: ADME, organism-based, Plasma
Parameters: time < 6 hr, dose 5 mg/kg, route oral
Conditions: in vivo

Row | SMILES | AUC
27 | O=S(=O)(c1cccc(F)c1)c1ccc2c3c(oc2c1)C1(CCCOC1)NCC3 (stereo in doubt; 2) [listing 2 of 2 here] | 974 ng·h/mL
